Measured values from publication PMC4120251 (Journal of Alzheimer's disease : JAD, 2013).
Like-named read-outs stand apart in the source and are kept apart here.

How the values were obtained:
[1] = Tissue bioavailability: 14C-labeled peptide in brain; assay type: in vivo, mouse; details: 14C-labeled peptide via tail vein, brain at 6 h
[2] = test system: U251 astrocytes; experiment: Cell viability, MTT assay; assay type: cell-based, human; details: U251 cells, 0 to 10 μg/ml, 24 h, n = 4
Procedure, shortened: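 U251-MG astroglioma cells were grown in DMEM/Ham's F-12 with 10 mM HEPES, 2 mM L-glutamine, penicillin/streptomycin and 10% FBS. Cells were exposed to test compound for 24 h, and viability was read by MTT reduction using a TOX-1 kit.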

[3] = test system: TNF-α; experiment: TNF-α ELISA in TBS soluble brain homogenate; assay type: in vivo; details: APP/PS1ΔE9 mice, 50 μg/mouse RO 3 times a week for 6 weeks, p < 0.05
Procedure, shortened: (§1)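 Saline-perfused cortex and hippocampus were homogenized in 15 volumes of ice-cold TBS (pH 7.4) with protease inhibitors. Homogenate was spun at 20,000g for 20 min at 4°C, and the supernatant (TBS-soluble fraction) was assayed with a commercial sandwich ELISA following the kit protocol. Values were normalized to total protein (BCA). Mice were 4-month-old males; controls received an equal volume of saline.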

[4] = test system: Iba-1 activated microglia; experiment: Activated microglia by Iba-1 immunostaining; assay type: in vivo; details: APP/PS1ΔE9 mice, 50 μg/mouse RO 3 times a week for 6 weeks, n = 8
Procedure, shortened: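 Right hemisphere fixed in buffered formaldehyde after saline perfusion under ketamine/xylazine. Free-floating 30 μm sections were stained with rabbit polyclonal anti-Iba-1 (1:250) and a Vectastain rabbit IgG kit. Four coronal sections per brain were imaged and converted to grayscale. Iba-1-positive area was measured over cortex and hippocampus and expressed as burden (% stained surface of total area). Mice were 4-month-old males.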

[5] = Plasma total cholesterol in APP/PS1ΔE9 mice; assay type: in vivo, mouse; details: peptide group before treatment, mean ± SEM, n = 8
Procedure, shortened: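 Plasma total cholesterol was determined colorimetrically with Infinity cholesterol reagent at baseline and after 6 weeks of treatment. Mice were 4-month-old male transgenics.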

[6] = test system: U251 astrocytes; experiment: Secretion of ApoE, human ApoE ELISA of media; assay type: cell-based; details: no ox-PAPC or oAβ42, ApoE in media by ELISA, n = 6
[7] = in vivo; cited from earlier work
[8] = assay type: in vivo, mouse; details: ApoE null mice
[9] = test system: IL-6; experiment: IL-6 ELISA in TBS soluble brain homogenate; assay type: in vivo; details: APP/PS1ΔE9 mice, 50 μg/mouse RO 3 times a week for 6 weeks, p < 0.05
Procedure, shortened: as §1

Question: For “Ac-LRKLRKRLLRDWLKAFYDKVAEKLKEAF-NH2 [Ac-hE18A-NH2]”, which “peptide crossing BBB, fraction of the injected dose” value [1] is on record?
Answer: Its value is 0.13 % of the injected dose.

Question: And the “toxicity (cell viability) compared to control” value [2]?
Answer: The value was “no toxicity”.

Question: What about the “TNF-α level in TBS soluble fraction of brain homogenate versus control” value [3] of the same substance?
Answer: Its value is “decreased significantly”.

Question: And the “reduction in the amount of activated microglia (Iba-1 staining)” value [4]?
Answer: The value was 13%.

Question: What about the “number of Iba-1 immunopositive activated microglia versus saline” value ([4]; p < 0.05) of the same substance?
Answer: The value was “significantly reduced”.

Question: What about the “plasma cholesterol at baseline” value [5] of the same substance?
Answer: Its value is 165.3 ± 10.3 mg/dL.

Question: And the “enhancement of ApoE secretion by peptide by itself” value [6]?
Answer: Its value is “about 25%”.

Question: And the “half-life in plasma, rapid phase” value [7]?
Answer: The value was 1.6 min.

Question: What about the “half-life in plasma, slow phase” value [7] of the same substance?
Answer: The value was 96.6 min.

Question: And the “change in plasma cholesterol levels compared to baseline” value (from here on “change in plasma cholesterol levels”) ([8]; retro-orbital (RO), 5 min)?
Answer: Its value is 52 ± 3%.

Question: What about the “change in plasma cholesterol levels” value ([8]; retro-orbital (RO), 5 h) of the same substance?
Answer: Its value is 17.2 ± 2%.

Question: And the “change in plasma cholesterol levels” value ([8]; tail vein, 5 min)?
Answer: The value was 52 ± 4%.

Question: What about the “change in plasma cholesterol levels” value ([8]; tail vein, 5 h) of the same substance?
Answer: The value was 14 ± 1%.

Question: What about the “IL-6 level in TBS soluble fraction of brain homogenate versus control” value [9] of the same substance?
Answer: The value was “decreased significantly”.
